In brackets after ≈: the same amount, converted by molar mass. Activity calls are given as the source filed them. The calls are words filed in the database; no cut-off is given here.
Legend:
Escherichia coli [1] = test: (§1) Inhibition of CTX-M2 in beta-lactam-resistant Escherichia coli TG1 transfected with pBGS18 plasmid encoding replication origin and kanamycin resistance assessed as potentiation of ampicillin-induced antibacterial activity by measuring ampicillin MIC at 16 ug/mL in Mueller-Hinton broth by CLSI protocol based method (Rvb > 1024 ug/mL)
Method in brief: (§2)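 MIC of the reporter antibiotic measured by CLSI broth microdilution in Mueller-Hinton II broth, with and without inhibitor at 16 µg mL-1. Reporters were ampicillin for class A (TEM-1, CTX-M-2), ceftazidime for class C (CMY-2, DHA-1) and imipenem for class D (OXA-23, OXA-24/40, OXA-48). MIC is the lowest concentration with no visible growth, mean of three independent replicates. Strains were grown in LB at 37 °C, with kanamycin or ampicillin at 50 mg L-1 where needed.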

[2] = target: Beta-lactamase TEM-1 (Escherichia coli) (UniProt Q4GY26); test: as §1, with “TEM-1” for “CTX-M2”, “penicillin-resistant” for “beta-lactam-resistant”; method in brief: as §2
[3] = test system: Acinetobacter baumannii ATCC 17978; test: (§3) Inhibition of OXA-24/40 in carbapenem-resistant Acinetobacter baumannii ATCC 17978 transfected with pET-RA-KmR plasmid encoding rifampicin and kanamycin resistance assessed as potentiation of imipenem-induced antibacterial activity by measuring imipenem MIC at 16 ug/mL in Mueller-Hinton broth by CLSI protocol based method (reference value: 64 ug/mL); method in brief: as §2
Escherichia coli [4] = test: as §1, with “CMY-2” for “CTX-M2”, “ceftazidime-induced” for “ampicillin-induced”, “ceftazidime” for “ampicillin”, “(reference value: 32” for “(Rvb > 1024”; method in brief: as §2
Escherichia coli [5] = test: as §1, with “DHA-1” for “CTX-M2”, “ceftazidime-induced” for “ampicillin-induced”, “ceftazidime” for “ampicillin”, “(reference value: 32” for “(Rvb > 1024”; method in brief: as §2
[6] = target: Beta-lactamase OXA-23 (Acinetobacter baumannii) (UniProt Q9L4P2); test: as §3, with “OXA-23” for “OXA-24/40”, “8” for “64”; method in brief: as §2
Escherichia coli [7] = test: as §1, with “measuring fold reduction in” for “measuring”, “relative to ampicillin MIC alone” for “(Rvb > 1024 ug/mL)”; method in brief: as §2
Klebsiella pneumoniae [8] = test: Inhibition of OXA-48 in beta-lactam-resistant Klebsiella pneumoniae assessed as potentiation of imipenem-induced antibacterial activity by measuring imipenem MIC at 16 ug/mL in Mueller-Hinton broth by CLSI protocol based method (reference value: 64 ug/mL); method in brief: as §2
Acinetobacter baumannii = test: Antibacterial activity against wild type carbapenem-susceptible Acinetobacter baumannii ATCC 17978 in Mueller-Hinton broth by CLSI protocol based method; format: functional
Method in brief: (§4)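 Broth microdilution MIC in Mueller-Hinton II broth following CLSI. Strains were grown in LB broth or on LB agar at 37 °C and stored at -80 °C in LB with 15% glycerol. MIC is the lowest concentration with no visible growth, given as the mean of three independent replicates.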

Klebsiella pneumoniae [9] = test: Antibacterial activity against wild type beta-lactam-resistant Klebsiella pneumoniae in Mueller-Hinton broth by CLSI protocol based method; format: functional; method in brief: as §4
[10] = Inhibition of carbapenem-resistant Acinetobacter baumannii ATCC 17978 OXA-24/40 expressed in Escherichia coli BL21 using nitrocefin as substrate measured after 15 mins by spectrophotometry analysis
[11] = test system: Acinetobacter baumannii ATCC 17978; test: Binding affinity to OXA-24/40 in carbapenem-resistant Acinetobacter baumannii ATCC 17978 assessed as ezyme-compound adduct formation from loss of catechol group with increase in mass at 1:100 ezyme-compound ratio using nitrocefin as substrate at pH 7 and 25 degree C by MALDI-TOF MS analysis
Method in brief: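 OXA-24/40 (from a 0.9 mg mL-1 stock) was incubated with ligand at a 1:100 enzyme/inhibitor molar ratio in 50 mM Tris-HCl, 150 mM NaCl, 1 mM EDTA, pH 7.0, 25 °C, for 30 min. Activity was followed by nitrocefin hydrolysis at 482 nm. Samples were then washed and concentrated with 5 mM ammonium bicarbonate, freeze-dried, and analysed by MALDI-TOF for the covalent adduct mass shift, in triplicate.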

[12] = test system: Acinetobacter baumannii ATCC 17978; test: Inhibition of Acinetobacter baumannii ATCC 17978 OXA-24/40 expressed in Escherichia coli BL21 assessed as ratio of Kinact/Ki using nitrocefin as substrate measured after 15 mins by spectrophotometry analysis
Klebsiella pneumoniae [13] = test: Binding affinity to OXA-48 in Klebsiella pneumoniae assessed as ezyme-compound adduct formation from loss of catechol group with increase in mass at 1:100 ezyme-compound ratio using nitrocefin as substrate at pH 7 and 25 degree C by MALDI-TOF MS analysis
Method in brief: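 OXA-48 from K. pneumoniae incubated with ligand at 1:100 enzyme/inhibitor molar ratio in 50 mM Tris-HCl, 150 mM NaCl, 1 mM EDTA pH 7.0, 25 °C, 30 min; activity followed on aliquots by nitrocefin hydrolysis (482 nm) in phosphate/bicarbonate pH 7.4; samples then washed with 5 mM ammonium bicarbonate by ultrafiltration, freeze-dried, analysed by MALDI-TOF; triplicate.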

[14] = test system: Acinetobacter baumannii ATCC 17978; test: Inhibition of carbapenem-resistant Acinetobacter baumannii ATCC 17978 OXA-24/40 expressed in Escherichia coli BL21 assessed as inactivation rate constant using nitrocefin as substrate measured after 15 mins by spectrophotometry analysis
Escherichia coli [15] = test: Antibacterial activity against wild type Escherichia coli TG1 in Mueller-Hinton broth by CLSI protocol based method; format: functional; method in brief: as §4
[16] = test system: Acinetobacter baumannii ATCC 17978; test: Inhibition of carbapenem-resistant Acinetobacter baumannii ATCC 17978 OXA-24/40 expressed in Escherichia coli BL21 using nitrocefin as substrate measured after 15 mins by spectrophotometry analysis relative to parent compound
[17] = Drug metabolism assessed as decrease in centered band formation at 408 nm leading to -indolizine skeleton formation at 25 degree C measured up to 2 mins for 15 mins in presence of sodium methoxide by UV-Vis spectroscopy
Method in brief: (§5)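 Methanolysis followed after adding 1 equivalent NaOMe (1 M in MeOH) at 25 °C over 15 min; UV-Vis spectra scanned 600–200 nm, 2.0 nm bandwidth, 1 cm cell, collected at 0.5, 1.0, 1.5 and 2.0 min; mixture afterwards checked by HPLC-MS.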

[18] = Drug metabolism assessed as decrease in centered band formation at 253 nm leading to -indolizine skeleton formation at 25 degree C measured up to 2 mins for 15 mins in presence of sodium methoxide by UV-Vis spectroscopy; method in brief: as §5
[19] = Drug metabolism assessed as centered band formation at 295 nm leading to conjugate imine intermediate formation at 25 degree C measured up to 2 mins for 15 mins in presence of sodium methoxide by UV-Vis spectroscopy; method in brief: as §5
[20] = test system: Acinetobacter baumannii ATCC 17978; test: Inhibition of carbapenem-resistant Acinetobacter baumannii ATCC 17978 OXA-24/40 expressed in Escherichia coli BL21 assessed as ratio of Kinact/Ki using nitrocefin as substrate measured after 15 mins by spectrophotometry analysis relative to parent compound

Row | SMILES | MIC (Escherichia coli [1]) [µg/mL] | MIC [2] [µg/mL] | MIC [3] [µg/mL] | MIC (Escherichia coli [4]) [µg/mL] | MIC (Escherichia coli [5]) [µg/mL] | MIC [6] [µg/mL] | Ratio (Escherichia coli [7]) | MIC (Klebsiella pneumoniae [8]) [µg/mL] | Ki [10] [nM] | Ratio [12] [M⁻¹ s⁻¹] | Activity (Klebsiella pneumoniae [13]) | Kinact [14] [ms-1] | other results
1 | O=C(NC1CCNCC1)[C@@H]1CC[C@@H]2CN1C(=O)N2OS(=O)(=O)O | 16 | 4 | 64 | < 0.25 | < 0.25 | 8 | 64 | 8 |  |  |  |  | 
2 | C[C@@H](O)[C@H]1C(=O)N2C(C(=O)O)=C(SCCNC=N)C[C@H]12 [IMIPENEM ANHYDROUS] |  |  |  |  |  |  |  |  |  |  |  |  | MIC (Acinetobacter baumannii): 0.5 µg/mL (≈ 1.67 µM); MIC (Klebsiella pneumoniae [9]): 0.5 µg/mL (≈ 1.67 µM)
3 | C[C@]1(COC(=O)Cc2ccc(O)c(O)c2)[C@H](C(=O)O)N2C(=O)/C(=C/c3ccc(F)cn3)[C@H]2S1(=O)=O | 32 | 2 | 1 | < 0.25 | < 0.25 | 1 |  | 4 | 495 | 48900 | Active | 25 | Activity [11]: Active
4 | C[C@]1(COC(=O)Cc2ccc(O)c(O)c2)[C@H](C(=O)O)N2C(=O)/C(=C/c3ccccn3)[C@H]2S1(=O)=O | 16 | 2 | 0.5 | < 0.25 | < 0.25 | 0.5 | 64 | 4 | 234 | 98200 |  | 22 | 
5 | C[C@]1(COC(=O)Cc2ccc(O)c(O)c2)[C@H](C(=O)O)N2C(=O)/C(=C/c3nccc4ccsc34)[C@H]2S1(=O)=O | 256 | 2 | 8 | < 0.25 | < 0.25 | 2 |  | 64 | 247 | 47600 | Active | 11 | Activity [11]: Active
6 | CC(C)(O/N=C(\C(=O)N[C@@H]1C(=O)N2C(C(=O)[O-])=C(C[n+]3ccccc3)CS[C@H]12)c1csc(N)n1)C(=O)O [CEFTAZIDIME] |  |  |  |  |  |  |  |  |  |  |  |  | MIC (Escherichia coli [15]): ≤ 0.25 µg/mL
7 | C[C@]1(COC(=O)Cc2ccc(O)c(O)c2)[C@H](C(=O)O)N2C(=O)/C(=C/c3cc(Br)ccn3)[C@H]2S1(=O)=O | 16 | 2 | 1 | < 0.25 | < 0.25 | 1 | 64 | 4 | 140 | 159000 | Active | 22 | Ratio Ki [16]: 2; Drug metabolism [17]: Metabolite detected; Activity [11]: Active; Drug metabolism [18]: Metabolite detected; Drug metabolism [19]: Metabolite detected; Ratio [20]: 1.6
8 | C[C@]1(COC(=O)Cc2ccc(O)c(O)c2)[C@H](C(=O)O)N2C(=O)/C(=C/c3cc4ccccc4cn3)[C@H]2S1(=O)=O | 256 | 4 | 2 | 2 | 2 | 2 |  | 8 |  |  | Active |  | 
9 | COc1ccnc(/C=C2/C(=O)N3[C@@H](C(=O)O)[C@](C)(COC(=O)Cc4ccc(O)c(O)c4)S(=O)(=O)[C@H]23)c1OC | 256 | 2 | 8 | < 0.25 | < 0.25 | 4 |  | 64 | 276 | 83200 | Active | 24 | 
10 | Cn1cc(-c2ccnc(/C=C3/C(=O)N4[C@@H](C(=O)O)[C@](C)(COC(=O)Cc5ccc(O)c(O)c5)S(=O)(=O)[C@H]34)c2)cn1 | 16 | 2 | 1 | < 0.25 | < 0.25 | 1 | 64 | 8 | 217 | 110000 | Active | 24 | 
11 | NC(=O)[C@@H]1CC[C@@H]2CN1C(=O)N2OS(=O)(=O)[O-].[Na+] [AVIBACTAM SODIUM] |  |  | 16 |  |  | 4 |  |  |  |  |  |  | MIC (Acinetobacter baumannii): 0.5 µg/mL; MIC (Klebsiella pneumoniae [9]): 0.5 µg/mL; MIC (Escherichia coli [15]): 2 µg/mL
